For series [1], the target named is T1, Stromal cell-derived factor 1 (Homo sapiens, UniProt P48061). The series can be described thus: Binding affinity to Texas Red-labelled CXCL12 (unknown origin) assessed as inhibition of CXCL12-Texas Red binding to EGFP-labeled human CXCR4 expressed in HEK293 cell membranes pre-incubated for 1 hr by FRET-based binding assay. The method in brief:
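HEK-293 cells stably expressing human EGFP-CXCR4, 10⁶ cells/ml in HEPES buffer pH 7.4 with 0.1% BSA, 21 °C. CXCL12-Texas Red (100 nM) was preincubated 1 h at room temperature with compound or DMSO, then added at t=150 s. FRET read as loss of EGFP emission at 510 nm (excitation 470 nm) up to equilibrium. Ki from dose-response curves.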

Series [2] can be described thus: Thermodynamic solubility in pH 7.4 PBS/Cdx buffer incubated for 24 hrs at 22 degC by HPLC method. In kind it is physicochemical. Particulars: read-out: Therm_solubility. In a few lines: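 Powder dissolved to saturation in pH 7.4 PBS (100 mM sodium phosphate, 150 mM NaCl), or in PBS with 10% Cdx, and shaken 24 h. After centrifugation, supernatant quantified by HPLC against a per-compound calibration line prepared from the DMSO stock.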

A short description of series [3]: Chemical stability in pH 7.4 PBS/Cdx buffer assessed as parent compound remaining at 10 uM incubated for 24 hrs by RP-HPLC method. In kind it is physicochemical. To be noted: read-out: Stability. In a few lines: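 Compound diluted from DMSO stock to 10 μM final (1% DMSO) in PBS pH 7.4, or in PBS with 10% w/w (2-hydroxypropyl)-β-cyclodextrin. Sampled at t0, 2, 4, 6 and 24 h and injected directly onto RP-HPLC. Percent remaining relative to t0 from peak area.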

For series [4], the system named is Mus musculus. The series can be described thus: Inhibition of eosinophil infiltration in Balb/c mouse model of 8 day model of allergic eosinophilic airway inflammation dosed intranasally 2 hrs before ovalbumin challenge by hemocytometry. Type of series: functional, organism-based. The method in brief:
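Same intranasal OVA model with dose-response treatment in PBS/Cdx 10% given 2 h before each challenge. Percent inhibition of BAL eosinophil recruitment; mean ± SEM, n=6/group.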

Series [5] in a line: Stability in presence of GSH assessed as Michael acceptor reactivity by measuring GSH adduct formation after 2 hrs at 37 degC by LC-MS/MS method. In kind it is physicochemical. In a few lines: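 Compound 200 μM with 500 μM reduced GSH in methanol/50 mM carbonate buffer pH 8. Aliquots taken at 1 min and 2 h, diluted 1/40, and analysed by LC-MS/MS for GSH-conjugate formation.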

The target in series [6] is T1, Stromal cell-derived factor 1. In words: Binding affinity to CXCL12 (unknown origin) assessed as changes in tryptophan fluorescence intensity. The method in brief:
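Intrinsic Trp fluorescence of CXCL12 (2 μM in Hepes buffer), excitation 285 nm, emission 340 nm, titrated with increasing compound. Kd obtained by fitting a 1:1 binding quadratic model with chemokine fixed at 2 μM. Mean ± SD of three independent experiments.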

Series [7] has as its system Mus musculus. The series can be described thus: Toxicity in Balb/c mouse model of hypereosinophilia assessed as reduction in body weight at 350 umol/kg, ip dosed daily 2 hrs before allergen challenge for 10 days and measured 24 hrs after last dose. Type of series: organism-based. To be noted: in vivo. The method in brief:
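Mice given 10 daily administrations at 350 μmol/kg. Monitored for weight loss and for signs of toxicity, including prostration and bristly hair.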

Series [8] relates to Mus musculus. In words: Toxicity in Balb/c mouse model of hypereosinophilia assessed as induction of spleen lesions at 350 umol/kg, ip dosed daily 2 hrs before allergen challenge for […] and measured 24 hrs after last dose by Gomori's trichrome staining based histological analysis. To be noted: in vivo. Type of series: organism-based.
The test system of series [9] is Mus musculus. The series can be described thus: Toxicity in Balb/c mouse model of hypereosinophilia assessed as induction of kidney lesions at 350 umol/kg, ip dosed daily 2 hrs before allergen challenge for […] and measured 24 hrs after last dose by Gomori's trichrome staining based histological analysis. In kind it is organism-based. Particulars: in vivo.
Series [10] has as its system Mus musculus. The series can be described thus: Anti-asthma activity in Balb/c mouse model of mouse model of hypereosinophilia assessed as inhibition of eosinophil recruitment at 1400 umol/kg, po dosed intranasally 2 hrs before ovalbumin challenge by hemocytometry. Type of series: functional. To be noted: in the assay text read “po dosed” for “po dosed intranasally”. The method in brief: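 OVA-sensitized 9-week-old male Balb/c mice (50 μg OVA on 2 mg alum i.p., days 0–2; intranasal OVA 10 μg, days 5–7). Compound at 1400 μmol/kg in PBS/MC 0.5%/Tween 80 0.05% given by gavage 2 h before each challenge. BAL 24 h after the last challenge; eosinophils counted by hemocytometer and Diff-Quick cytospin (≥400 cells); n=6/group.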

Series [11] deals with T2, C-C motif chemokine 5 (Homo sapiens) (UniProt P13501).
T2 sequence (whole entry): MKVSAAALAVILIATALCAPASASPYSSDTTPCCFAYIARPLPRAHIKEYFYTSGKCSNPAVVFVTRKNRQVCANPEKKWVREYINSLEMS
The series can be described thus: Binding affinity to CCL5 (unknown origin) assessed as inhibition of CCL5-induced increase in intracellular calcium level in EGFP-tagged CCR5 expressing HEK cells at 10 uM.

The source made the active and inactive calls. The calls are words filed in the database; no cut-off is given here.

These results are taken from ChEMBL document CHEMBL4145692, “Discovery of a Locally and Orally Active CXCL12 Neutraligand (LIT-927) with Anti-inflammatory Effect in a Murine Model of Allergic Airway Hypereosinophilia” (J Med Chem, 2018).

As a reminder, the Ki is a measure of affinity in units of concentration, obtained from inhibition or displacement. One may read the Kd as the free concentration of one partner at which half of the binding sites on the other are occupied at equilibrium, for simple one-to-one binding. By inhibition in vivo is commonly meant the share of the control response that was lost under treatment.

T1 sequence (P48061 whole entry): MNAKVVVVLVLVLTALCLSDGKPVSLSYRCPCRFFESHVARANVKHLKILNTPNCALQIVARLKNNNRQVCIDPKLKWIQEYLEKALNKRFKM

As to `COc1cc(-c2cc(-c3ccc(Cl)cc3)nc(=O)[nH]2)ccc1O`, in [1], the inhibitory constant (Ki) is 267 nM. Moreover, the solubility thermodynamic at 24 h in series [2] is above 5 mM. In addition, in series [3], the remaining at 24 h, 10 µM worked out at 100%. Also, the IC50 in series [4] amounted to 310 nmol/kg. Moreover, the Stability result in series [5] was “Stable”. Moreover, the Kd in [6] came to 780 nM. Also, the Activity result in series [7], in [8] and in [9] was “Non-Toxic” throughout. Also, the inhibition in vivo at 1400 µmol/kg in series [10] was 62%. In addition, the inhibition result in series [11] was “inactive”.
